Measured values published in ChEMBL document CHEMBL5335782, “Discovery of new imidazotetrazinones with potential to overcome tumor resistance” (Eur J Med Chem, 2023).
Active and inactive are the calls of the source. The rule behind the calls is not given here.

Key:
[1] = Antiproliferative activity against human U373V cells assessed as inhibition of cell growth measured […] by MTT assay; format: functional
Outline: (§1)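 Cells seeded at 6.5×10^2/well, left overnight, then exposed to vehicle or agent (n = 4-8; final 0.5–1000 μM; DMSO stocks of 50 or 10 mM diluted in medium). MTT read at time of addition and after 6 days at 37 °C, 5% CO₂. MTT 0.4 mg/mL for 4 h, formazan taken up in DMSO, A550. GI50 from non-linear regression; mean ± SD of >3 experiments.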

[2] = Antiproliferative activity against MGMT-expressing human U373M cells assessed as inhibition of cell growth measured after […] by MTT assay; format: functional; outline: as §1
HCT-116 [3] = assay: Antiproliferative activity against MMR-deficient human HCT-116 cells assessed as inhibition of cell growth measured after […] by MTT assay; format: functional; outline: as §1
[4] = Selectivity ratio of GI50 for cytotoxicity against human MRC5 cells to GI50 for antiproliferative activity against MMR-deficient human HCT-116 cells; format: toxicity, cell-based; conditions: MRC5 cells versus MMR-deficient HCT-116 cells, read-out: RatioGI50
U373V [5] = assay: Inhibition of cell colony formation in human U373V cells at 20 to 50 uM incubated for 24 hrs followed by drug removal and incubation in medium for 14 days; format: functional, cell-based; conditions: dose 20-50 µM
Outline: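 Clonogenic survival: exponentially growing cells seeded in triplicate at 400 cells/well, attached overnight, then exposed for 24 h to 0, 2, 20 or 50 μM agent. Medium then replaced with drug-free medium for 14 days, or until control colonies held ≥50 cells. Colonies fixed in cold methanol, stained with 0.5% methylene blue, counted, and expressed relative to control. 2–3 experiments.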

U373V [6] = assay: Induction of cell cycle arrest in human U373V cells assessed as accumulation of cells at G2/M phase at 100 uM measured after 120 hrs by propidium iodide staining based flow cytometry; format: functional
[7] = Induction of cell cycle arrest in human U373V cells assessed as accumulation of cells at pre-G1 phase at 100 uM measured after 120 hrs by propidium iodide staining based flow cytometry (reference value: 1%); format: functional
U373M [8] = assay: Induction of cell cycle arrest in MGMT-expressing human U373M cells at 100 uM measured after 120 hrs by propidium iodide staining based flow cytometry; format: functional
HCT-116 [9] = assay: Induction of cell cycle arrest in MMR-deficient human HCT-116 cells at 100 uM measured after 120 hrs by propidium iodide staining based flow cytometry; format: functional
[10] = Half life of the compound in phosphate buffered saline at pH 7.4 by 1H NMR spectroscopic analysis; format: physicochemical
Outline: (§2)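 Half-life followed by ¹H NMR spectroscopy in phosphate buffers at pH 7.4 or 5.5.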

[11] = Half life of the compound in phosphate buffered saline at pH 5.5 by 1H NMR spectroscopic analysis; format: physicochemical; outline: as §2
[12] = Half life of the compound in phosphate buffered saline at pH 7.4 by LC-MS analysis; format: physicochemical
Outline: (§3)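 Half-life in phosphate buffers at pH 5, 6.8 or 7.4 followed by LC-MS; mean of two independent experiments.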

[13] = Half life of the compound in phosphate buffered saline at pH 6.8 by LC-MS analysis; format: physicochemical; outline: as §3
[14] = Half life of the compound in phosphate buffered saline at pH 5 by LC-MS analysis; format: physicochemical; outline: as §3
[15] = Half life in human plasma; format: ADME, cell-free
[16] = Half life in rat plasma; format: ADME, cell-free
[17] = Intrinsic clearance in human liver microsomes in presence of NADPH; format: ADME, Microsome; conditions: read-out: CLH
[18] = Half life in human liver microsomes in presence of NADPH; format: ADME, Microsome
[19] = Intrinsic clearance in human liver microsomes in absence of NADPH; format: ADME, Microsome; conditions: read-out: CLH
[20] = Half life in human liver microsomes in absence of NADPH; format: ADME, Microsome
[21] = Intrinsic clearance in rat liver microsomes in presence of NADPH; format: ADME, Microsome; conditions: read-out: CLH
[22] = Half life in rat liver microsomes in presence of NADPH; format: ADME, Microsome
[23] = Intrinsic clearance in rat liver microsomes in absence of NADPH; format: ADME, Microsome; conditions: read-out: CLH
[24] = Half life in rat liver microsomes in absence of NADPH; format: ADME, Microsome
[25] = Permeability of the compound measured after 6 hrs by PAMPA assay; format: ADME; conditions: read-out: permeability
Outline: (§4)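 PAMPA passive-diffusion assay run as contract research under the provider's protocols, with control compounds. After 6 h incubation, permeability (Pe) and percentage recovery determined.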

[26] = Permeability of the compound assessed as drug recovery measured after 6 hrs by PAMPA assay; format: ADME; conditions: read-out: Drug recovery; outline: as §4
[27] = Ratio of permeability across dog MDCK cells transfected with MDR1 to permeability across wild type dog MDCK cells; format: ADME, cell-based, Canis lupus familiaris
[28] = Apparent elimination half life in human
[29] = Apparent elimination half life in human plasma
U373V [30] = assay: Induction of cell cycle arrest in human U373V cells assessed as accumulation of cells at S phase at 100 uM measured after 120 hrs by propidium iodide staining based flow cytometry; format: functional
U373M [31] = assay: Induction of cell cycle arrest in MGMT-expressing human U373M cells assessed as accumulation of cells at S phase at 100 uM measured after 120 hrs by propidium iodide staining based flow cytometry; format: functional
[32] = Induction of cell cycle arrest in MGMT-expressing human U373M cells assessed as accumulation of cells at G2/M phase at 100 uM measured after 120 hrs by propidium iodide staining based flow cytometry (Rvb ~ 15%); format: functional
U373V [33] = assay: Induction of cell cycle arrest in human U373V cells assessed as accumulation of cells at sub-G1 phase at 100 uM measured after 120 hrs by propidium iodide staining based flow cytometry; format: functional
U373M [34] = assay: Induction of cell cycle arrest in MGMT-expressing human U373M cells assessed as accumulation of cells at sub-G1 phase at 100 uM measured after 120 hrs by propidium iodide staining based flow cytometry; format: functional
HCT-116 [35] = assay: Induction of cell cycle arrest in MMR-deficient human HCT-116 cells assessed as loss of cell cycle integrity at 100 uM measured after 120 hrs by propidium iodide staining based flow cytometry; format: functional
HCT-116 [36] = assay: Induction of cell cycle arrest in MMR-deficient human HCT-116 cells assessed as accumulation of cells at sub-G1 phase at 100 uM measured after 120 hrs by propidium iodide staining based flow cytometry (Rvb ~5%); format: functional
[37] = Drug metabolism in phosphate buffered saline assessed as Tmax of 5-(3-(prop-2-yn-1-yl)triaz-2-en-1-yl)-1H-imidazole-4-carboxamide at pH 7.4 by 1HNMR spectroscopy; format: ADME; conditions: buffer
[38] = Drug metabolism in phosphate buffered saline assessed as half life of 5-(3-(prop-2-yn-1-yl)triaz-2-en-1-yl)-1H-imidazole-4-carboxamide at pH 7.4 by 1HNMR spectroscopy; format: ADME; conditions: buffer

C#CCn1nnc2c(-c3nc(-c4ccc(S(C)(=O)=O)cc4)cs3)ncn2c1=O
GI50 [1]: 22 µM
GI50 [2]: 14.7 µM
GI50 (HCT-116 [3]): 37 µM

C#CCN/N=N/c1[nH]cnc1-c1nccs1
GI50 [1]: 7.51 µM
GI50 [2]: 5.81 µM
GI50 (HCT-116 [3]): 5.97 µM

C#CCn1nnc2c(-c3nc(C4CCCC4)cs3)ncn2c1=O
GI50 [1]: 23.7 µM
GI50 [2]: 11.8 µM
GI50 (HCT-116 [3]): 19.2 µM

C#CCn1nnc2c(-c3nc(C(F)(F)C(F)(F)F)cs3)ncn2c1=O
GI50 [1]: 27.1 µM
GI50 [2]: 25.8 µM
GI50 (HCT-116 [3]): 27.7 µM

C#CCn1nnc2c(-c3nc(C(=C)C)cs3)ncn2c1=O
GI50 [1]: 18.7 µM
GI50 [2]: 14.2 µM
GI50 (HCT-116 [3]): 16.7 µM

C#CCn1nnc2c(-c3nc(C4CCC4)cs3)ncn2c1=O
GI50 [1]: 24.2 µM
GI50 [2]: 25.5 µM
GI50 (HCT-116 [3]): 20.3 µM

C#CCn1nnc2c(-c3ncc(C)s3)ncn2c1=O
GI50 [1]: 6.84 µM
GI50 [2]: 3.99 µM
GI50 (HCT-116 [3]): 4.6 µM

C#CCn1nnc2c(-c3nc(CC)cs3)ncn2c1=O
GI50 [1]: 23.5 µM
GI50 [2]: 9.67 µM
GI50 (HCT-116 [3]): 14.8 µM

Cn1nnc2c(C(N)=O)ncn2c1=O [TEMOZOLOMIDE]
GI50 [1]: 51.9 µM
GI50 [2]: 302 µM
GI50 (HCT-116 [3]): 291 µM
selectivity ratio [4]: 1.4
inhibition (U373V [5]): Active
Activity (U373V [6]): Active
Activity [7]: 9%
Activity (U373M [8]): inactive
Activity (HCT-116 [9]): inactive
half-life [10]: 1.53 h
half-life [11]: > 100 h
half-life [12]: 2.47 h
half-life [13]: 4.02 h
half-life [14]: > 8 h
half-life [15]: 0.33 h
half-life [16]: 0.298 h
microsomal CLint [17]: 27.3 µL/min/mg
half-life [18]: 0.848 h
microsomal CLint [19]: 23 µL/min/mg
half-life [20]: 1 h
microsomal CLint [21]: < 1 µL/min/mg
half-life [22]: > 8 h
microsomal CLint [23]: < 1 µL/min/mg
half-life [24]: > 8 h
Papp at 6 h [25]: 0.63 ×10⁻⁶ cm/s
recovery at 6 h [26]: 65.3%
Ratio [27]: 3.21
half-life [28]: 1.8 h
t1/2 [29]: 0.25 h

C#CCn1nnc2c(-c3nc(CO)cs3)ncn2c1=O
GI50 [1]: 24.4 µM
GI50 [2]: 14.8 µM
GI50 (HCT-116 [3]): 17.8 µM

C#CCn1nnc2c(C(N)=O)ncn2c1=O
GI50 [1]: 30 µM
GI50 [2]: 26.6 µM
GI50 (HCT-116 [3]): 28.1 µM
Activity (U373V [6]): Active
Activity (U373V [30]): Active
Activity (U373M [31]): Active
Activity [32]: 33%
Activity (U373V [33]): Active
Activity (U373M [34]): Active
Activity (HCT-116 [35]): Active
Activity (HCT-116 [36]): 96%
half-life [10]: 0.817 h
half-life [12]: 1.92 h
half-life [13]: 3.86 h
half-life [14]: > 8 h
half-life [15]: 0.242 h
half-life [16]: 0.432 h
microsomal CLint [17]: 18.1 µL/min/mg
half-life [18]: 1.3 h
microsomal CLint [19]: 25.2 µL/min/mg
half-life [20]: 0.918 h
microsomal CLint [21]: 35.5 µL/min/mg
half-life [22]: 0.655 h
microsomal CLint [23]: 29.2 µL/min/mg
half-life [24]: 0.812 h
Papp at 6 h [25]: 1.38 ×10⁻⁶ cm/s
recovery at 6 h [26]: 6.9%
Ratio [27]: 0.93
Tmax [37]: 2 h
t1/2 [38]: 4.5 h
